# Tests used:
# Candida parapsilosis = assay: Antifungal activity against Candida parapsilosis ATCC 22019 after 48 hrs by broth dilution method; format: functional; details: Lodderomyces parapsilosis, ATCC 22019, 48 h
# Candida albicans [1] = assay: Antifungal activity against Candida albicans ATCC 64124 after 48 hrs by broth dilution method; format: functional; details: Candida albicans, ATCC 64124, 48 h
# How it was run: (§1)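 CLSI M27-A3 broth microdilution with minor modifications. Overnight YPD culture grown at 35 °C, 200 rpm, adjusted to OD600 0.12, diluted in RPMI 1640 buffered to pH 7.0 with 0.165 M MOPS to a final 1–2 × 10^3 CFU/mL. Test compounds at 0.015–31.3 µg/mL, 48 h at 35 °C, DMSO <1.25%. […] Triplicate.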
# Nakaseomyces glabratus = assay: Antifungal activity against Candida glabrata ATCC 2001 after 48 hrs by broth dilution method; format: functional, CBS 138; details: Nakaseomyces glabratus, CBS 138, 48 h
# Aspergillus nidulans = assay: Antifungal activity against Aspergillus nidulans ATCC 38163 after 48 hrs by broth dilution method; format: functional; details: Aspergillus nidulans, ATCC 38163, 48 h
# How it was run: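 A. nidulans run per CLSI M38-A2. PDA spores were filtered through glass wool and counted by hemocytometer. Test range 0.03–31.3 µg/mL in MOPS-buffered RPMI 1640 (pH 7.0), final 5 × 10^5 CFU/mL.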
# Candida albicans [2] = assay: Antifungal activity against itraconazole and fluconazole resistant Candida albicans ATCC 90819 after 48 hrs by broth dilution method; format: functional; details: Candida albicans, ATCC 90819, 48 h; how it was run: as §1
# Aspergillus terreus = assay: Antifungal activity against Aspergillus terreus ATCC MYA-3633 after 48 hrs by broth dilution method; format: functional; details: Aspergillus terreus, ATCC MYA-3633, 48 h
# How it was run: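 Molds tested per CLSI M38-A2. Spores were harvested from sporulating PDA cultures by filtering through glass wool and counted on a hemocytometer. Serial dilutions (0.03–31.3 µg/mL) were made in RPMI 1640 buffered to pH 7.0 with 0.165 M MOPS, final inoculum 5 × 10^5 CFU/mL.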
# Candida albicans [3] = assay: Antifungal activity against itraconazole and fluconazole susceptible Candida albicans ATCC MYA-2310 after 48 hrs by broth dilution method; format: functional; details: Candida albicans, ATCC MYA-2310, 48 h
# Pichia kudriavzevii = assay: Antifungal activity against Candida krusei ATCC 6258 after 48 hrs by broth dilution method; format: functional; details: Pichia kudriavzevii, ATCC 6258, 48 h
# How it was run: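 Yeasts tested per CLSI M27-A3 with minor changes. An overnight YPD culture (35 °C, 200 rpm) was adjusted to OD600 0.12 and diluted in MOPS-buffered RPMI 1640 (pH 7.0) to a final 1–2 × 10^3 CFU/mL. Compounds 0.015–31.3 µg/mL, DMSO <1.25%.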
# Candida albicans [4] = assay: Antifungal activity against itraconazole and fluconazole susceptible Candida albicans ATCC MYA-2876 after 48 hrs by broth dilution method; format: functional; details: Candida albicans, ATCC MYA-2876, 48 h
# Aspergillus flavus = assay: Antifungal activity against Aspergillus flavus ATCC MYA-3631 after 48 hrs by broth dilution method; format: functional; details: ATCC MYA-3631, 48 h
# Candida albicans [5] = assay: Antifungal activity against itraconazole and fluconazole resistant Candida albicans ATCC MYA-1237 after 48 hrs by broth dilution method; format: functional; details: Candida albicans, ATCC MYA-1237, 48 h; how it was run: as §1
# Candida albicans [6] = assay: Antifungal activity against Candida albicans ATCC 10231 after 48 hrs by broth dilution method; format: functional; details: ATCC 10231, 48 h
# Candida albicans [7] = assay: Antifungal activity against itraconazole and fluconazole resistant Candida albicans ATCC MYA-1003 after 48 hrs by broth dilution method; format: functional; details: Candida albicans, ATCC MYA-1003, 48 h; how it was run: as §1
# [8] = Aqueous solubility of the compound; format: physicochemical; details: buffer
# [9] = Solubility of the compound in DMSO; format: physicochemical
SMILES,MIC (Candida parapsilosis),MIC (Candida albicans [1]),MIC (Nakaseomyces glabratus),MIC (Aspergillus nidulans),MIC (Candida albicans [2]),MIC (Aspergillus terreus),MIC (Candida albicans [3]),MIC (Pichia kudriavzevii),MIC (Candida albicans [4]),MIC (Aspergillus flavus),MIC (Candida albicans [5]),MIC (Candida albicans [6]),MIC (Candida albicans [7]),solubility [8],solubility [9]
CN1CCNCC1 [METHYLPIPERAZINE],> 312 µM,> 312 µM,> 312 µM,> 312 µM,> 312 µM,> 312 µM,> 312 µM,> 312 µM,> 312 µM,> 312 µM,> 312 µM,> 312 µM,> 312 µM,,
CCCCCCCCCCCCCCN1CCOCC1,> 110 µM,> 110 µM,> 110 µM,> 110 µM,> 110 µM,> 110 µM,> 110 µM,> 110 µM,> 110 µM,> 110 µM,> 110 µM,> 110 µM,> 110 µM,,
CCCCCCCCCCCN1CCNCC1,32.4 µM,32.4 µM,32.4 µM,64.8 µM,32.4 µM,64.8 µM,32.4 µM,32.4 µM,64.8 µM,130 µM,32.4 µM,32.4 µM,64.8 µM,,
CCCCCCCCCCCCCN1CCN(CC(O)(Cn2cncn2)c2ccc(F)cc2F)CC1 (centres undefined),< 0.47 µM,15.4 µM,1.9 µM,1.9 µM,3.9 µM,1.9 µM,7.7 µM,1.9 µM,3.9 µM,1.9 µM,7.7 µM,3.9 µM,7.7 µM,Soluble,Soluble
CN1CCN(CC(O)(Cn2cncn2)c2ccc(F)cc2F)CC1 (centres undefined),2.9 µM,92.8 µM,92.8 µM,2.9 µM,92.8 µM,92.8 µM,23.1 µM,46.2 µM,23.1 µM,92.8 µM,92.8 µM,23.1 µM,92.8 µM,,
CCCCCCCCCN1CCNCC1,> 147 µM,> 147 µM,147 µM,> 147 µM,147 µM,> 147 µM,147 µM,147 µM,> 147 µM,147 µM,147 µM,147 µM,> 147 µM,,
CCCCCCCCN1CCNCC1,> 158 µM,> 158 µM,> 158 µM,> 158 µM,> 158 µM,> 158 µM,> 158 µM,> 158 µM,> 158 µM,> 158 µM,> 158 µM,> 158 µM,> 158 µM,,
CCCCCCCCCCCN1CCN(CC(O)(Cn2cncn2)c2ccc(F)cc2F)CC1 (centres undefined),0.5 µM,32.8 µM,8.2 µM,4.1 µM,32.8 µM,4.1 µM,32.8 µM,4.1 µM,16.4 µM,4.1 µM,32.8 µM,4.1 µM,32.8 µM,,
CCCCCN1CCN(CC(O)(Cn2cncn2)c2ccc(F)cc2F)CC1 (centres undefined),39.6 µM,> 79.5 µM,> 79.5 µM,> 79.5 µM,79.5 µM,> 79.5 µM,> 79.5 µM,> 79.5 µM,> 79.5 µM,> 79.5 µM,> 79.5 µM,> 79.5 µM,> 79.5 µM,,

# Source: ChEMBL document CHEMBL4024783, “Alkylated Piperazines and Piperazine-Azole Hybrids as Antifungal Agents” (J Med Chem, 2018)
